What was measured:
human α4β2α5 AChRs = human α4β2α5 AChRs (Homo sapiens, UniProt P17787+P30532+P43681); test: FLEXstation membrane potential assay, PAM of nicotine response at α4β2α5; format: cell-based; settings: for activation at 1 µM: read-out: PAM(Y or N)
human α4β2 AChRs = human α4β2 AChRs (Homo sapiens, UniProt P17787+P43681); test: FLEXstation membrane potential assay at α4β2; format: cell-based
How it was run: (§1)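 HEK tsA201 cells stably expressing the human receptor, kept in high-glucose DMEM with 10% FBS at 37 °C. Seeded on poly-D-lysine wells (150,000/well α4β2, α3β2; 200,000/well α3β2α5), then held at 29 °C for 20 h to raise expression. Membrane-potential dye fluorometry. Test compound serial dilutions added 15 min before nicotine. Response enhancement over nicotine alone, 3–4 wells per point, Hill fit; efficacy relative to reference PAM.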

human α3β4 AChRs = human α3β4 AChRs (Homo sapiens, UniProt P30926+P32297); test: Counter-screen against α3β4 nAChR; format: cell-based
How it was run: (§2)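 Membrane-potential fluorometry on HEK tsA201 cells stably expressing human receptor, cultured in high-glucose DMEM with 10% FBS, 37 °C, 5% CO2. Poly-D-lysine-coated wells seeded at 150,000 (α3β4) or 200,000 (α3β4α5) cells. Serial dilutions of test compound applied 15 min before nicotine, injected during recording. Points averaged from 3–4 wells; Hill equation fitted to enhancement relative to nicotine-evoked signal.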

human α3β4α5 AChRs = human α3β4α5 AChRs (Homo sapiens, UniProt P30532+P30926+P32297); test: Counter-screen against α3β4α5 nAChR; format: cell-based
How it was run: as §2

human α3β2 AChRs = human α3β2 AChRs (Homo sapiens, UniProt P17787+P32297); test: Counter-screen against α3β2 nAChR; format: cell-based
How it was run: as §1

human α3β2α5 AChRs = human α3β2α5 AChRs (Homo sapiens, UniProt P17787+P30532+P32297); test: Counter-screen against α3β2α5 nAChR; format: cell-based
How it was run: as §1

Pharmacokinetics in mice = format: in vivo

human α4β2α5 AChRs, sequence (P43681 29-627 limits assumed): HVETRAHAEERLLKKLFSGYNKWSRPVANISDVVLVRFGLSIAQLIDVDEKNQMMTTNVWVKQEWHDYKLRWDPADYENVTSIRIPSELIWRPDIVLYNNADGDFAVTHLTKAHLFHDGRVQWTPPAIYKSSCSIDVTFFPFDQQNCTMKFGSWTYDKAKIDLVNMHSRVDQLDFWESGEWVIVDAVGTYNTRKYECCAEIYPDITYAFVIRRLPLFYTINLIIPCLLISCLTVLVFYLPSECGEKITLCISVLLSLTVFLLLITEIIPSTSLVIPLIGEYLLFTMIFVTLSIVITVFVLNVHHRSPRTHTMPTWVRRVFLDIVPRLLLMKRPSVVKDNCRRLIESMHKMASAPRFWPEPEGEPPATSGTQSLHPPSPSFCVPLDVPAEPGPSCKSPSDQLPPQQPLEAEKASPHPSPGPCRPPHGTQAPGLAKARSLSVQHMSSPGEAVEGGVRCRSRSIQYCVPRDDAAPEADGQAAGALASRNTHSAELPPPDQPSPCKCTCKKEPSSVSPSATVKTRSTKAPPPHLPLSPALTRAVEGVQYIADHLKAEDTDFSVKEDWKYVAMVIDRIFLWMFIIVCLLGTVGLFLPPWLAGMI
human α4β2α5 AChRs, sequence (P17787 26-502): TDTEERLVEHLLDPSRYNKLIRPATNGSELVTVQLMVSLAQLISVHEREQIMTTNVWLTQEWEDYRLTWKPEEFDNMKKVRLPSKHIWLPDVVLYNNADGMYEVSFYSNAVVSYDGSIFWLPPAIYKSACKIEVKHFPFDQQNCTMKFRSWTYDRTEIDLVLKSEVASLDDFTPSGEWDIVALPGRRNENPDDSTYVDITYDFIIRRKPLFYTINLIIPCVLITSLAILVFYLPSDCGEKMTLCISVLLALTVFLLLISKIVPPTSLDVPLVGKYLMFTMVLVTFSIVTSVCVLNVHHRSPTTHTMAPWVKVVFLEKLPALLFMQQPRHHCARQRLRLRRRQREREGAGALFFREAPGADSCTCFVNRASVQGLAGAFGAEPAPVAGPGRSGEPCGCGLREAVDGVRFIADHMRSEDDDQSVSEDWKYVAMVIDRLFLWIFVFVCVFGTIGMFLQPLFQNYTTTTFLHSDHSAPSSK
human α4β2α5 AChRs, sequence (P30532 23-468): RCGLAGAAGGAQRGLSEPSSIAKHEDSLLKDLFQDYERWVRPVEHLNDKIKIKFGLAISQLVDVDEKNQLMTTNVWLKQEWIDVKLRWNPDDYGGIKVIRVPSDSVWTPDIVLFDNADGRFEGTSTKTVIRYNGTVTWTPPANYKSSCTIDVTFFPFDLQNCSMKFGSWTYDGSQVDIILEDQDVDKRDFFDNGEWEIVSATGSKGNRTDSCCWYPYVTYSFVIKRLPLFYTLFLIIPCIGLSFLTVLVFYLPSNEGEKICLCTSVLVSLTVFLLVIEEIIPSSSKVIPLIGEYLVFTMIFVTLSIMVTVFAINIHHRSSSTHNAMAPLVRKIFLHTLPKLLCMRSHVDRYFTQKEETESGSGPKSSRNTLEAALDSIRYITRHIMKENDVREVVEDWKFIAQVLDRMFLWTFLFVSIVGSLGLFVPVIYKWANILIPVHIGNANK
human α4β2 AChRs, sequence (P43681 29-627 limits assumed): as the sequence (P43681 29-627 limits assumed) above
human α4β2 AChRs, sequence (P17787 26-502): as the sequence (P17787 26-502) above
human α3β4 AChRs, sequence (P32297 32-505): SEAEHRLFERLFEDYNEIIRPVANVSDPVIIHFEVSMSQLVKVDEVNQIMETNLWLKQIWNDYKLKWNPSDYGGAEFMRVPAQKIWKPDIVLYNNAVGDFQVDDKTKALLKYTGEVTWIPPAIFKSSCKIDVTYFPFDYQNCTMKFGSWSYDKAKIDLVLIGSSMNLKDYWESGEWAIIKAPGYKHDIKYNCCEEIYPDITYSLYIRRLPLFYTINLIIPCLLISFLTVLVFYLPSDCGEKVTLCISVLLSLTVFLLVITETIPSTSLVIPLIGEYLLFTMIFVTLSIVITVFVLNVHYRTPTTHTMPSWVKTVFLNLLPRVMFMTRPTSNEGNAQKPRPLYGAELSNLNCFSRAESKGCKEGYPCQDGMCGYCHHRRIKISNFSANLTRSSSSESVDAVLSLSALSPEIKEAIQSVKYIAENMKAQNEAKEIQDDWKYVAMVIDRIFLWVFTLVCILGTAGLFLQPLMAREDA
human α3β4 AChRs, sequence (P30926 22-498): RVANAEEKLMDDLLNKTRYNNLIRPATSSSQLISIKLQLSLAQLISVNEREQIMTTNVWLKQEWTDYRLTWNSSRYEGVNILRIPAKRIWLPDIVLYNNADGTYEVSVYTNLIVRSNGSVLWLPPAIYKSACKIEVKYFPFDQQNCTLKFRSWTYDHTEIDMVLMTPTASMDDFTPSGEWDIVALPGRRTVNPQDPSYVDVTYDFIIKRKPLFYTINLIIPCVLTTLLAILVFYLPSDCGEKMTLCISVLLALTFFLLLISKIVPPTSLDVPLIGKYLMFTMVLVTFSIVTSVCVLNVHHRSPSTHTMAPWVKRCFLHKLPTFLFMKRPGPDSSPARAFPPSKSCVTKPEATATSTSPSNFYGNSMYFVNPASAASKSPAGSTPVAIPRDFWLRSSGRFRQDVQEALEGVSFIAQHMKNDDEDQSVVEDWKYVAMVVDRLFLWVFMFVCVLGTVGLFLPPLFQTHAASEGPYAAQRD
human α3β4α5 AChRs, sequence (P32297 32-505): as the sequence (P32297 32-505) above
human α3β4α5 AChRs, sequence (P30926 22-498): as the sequence (P30926 22-498) above
human α3β4α5 AChRs, sequence (P30532 23-468): as the sequence (P30532 23-468) above
human α3β2α5 AChRs, sequence (P32297 32-505): as the sequence (P32297 32-505) above
human α3β2α5 AChRs, sequence (P17787 26-502): as the sequence (P17787 26-502) above
human α3β2α5 AChRs, sequence (P30532 23-468): as the sequence (P30532 23-468) above
human α3β2 AChRs, sequence (P32297 32-505): as the sequence (P32297 32-505) above
human α3β2 AChRs, sequence (P17787 26-502): as the sequence (P17787 26-502) above

SMILES | activation at 1 µM (human α4β2α5 AChRs) [%] | other results
COc1cccc(-c2nc(-c3cccnc3)no2)c1 [Compound 4l] | < 50 | –
Fc1ccc(-n2nnc(-c3cccnc3)n2)c(F)c1 [Compound 12a] | < 50 | –
C[n+]1cccc(-c2nnn(-c3cccc(C#N)c3)n2)c1 [Compound 11a] | < 50 | –
FC(F)(F)Oc1cccc(-c2nc(-c3cccnc3)no2)c1 [Compound 4k] | < 50 | –
FC(F)(F)c1cccc(-c2nc(-c3cccnc3)no2)c1 [Compound 4j] | < 50 | –
O=[N+]([O-])c1ccccc1-c1nc(-c2cccnc2)no1 [Compound 4g] | < 50 | –
COc1ccc(OC)c(-n2nnc(-c3cccnc3)n2)c1 [Compound 12b] | < 50 | –
N#Cc1cccc(-c2ccn(-c3cccnc3)n2)c1 [Compound 5c] | < 50 | –
N#Cc1cccc(-n2nnc(-c3cnccc3Cl)n2)c1 [Compound 11h] | < 50 | –
NC(=O)c1cccc(-n2nnc(-c3cccnc3)n2)c1 [Compound 12e] | < 50 | –
N#Cc1cccc(-n2nnc(-c3ccccn3)n2)c1 [Compound 11d] | < 50 | –
N#Cc1cccc(-c2nc(-c3ccccn3)no2)c1 [Compound 1c] | < 50 | –
N#Cc1cccc(-n2nnc(-c3cncc(Cl)c3)n2)c1 [Compound 11g] | < 50 | –
C[n+]1cccc(-c2noc(-c3cccc(C#N)c3)n2)c1 [Compound 1e] | < 50 | –
N#Cc1cccc(-n2nnc(-c3ccncc3)n2)c1 [Compound 11c] | < 50 | –
N#Cc1cccc(-n2nnc(-c3cccnc3Cl)n2)c1 [Compound 11f] | < 50 | –
Clc1ccc(-c2nc(-c3cccnc3)no2)cc1 [Compound 4c] | < 50 | –
N#Cc1cccc(-c2nc(-c3ccccc3)no2)c1 [Compound 1b] | < 50 | –
N#Cc1cccc(-n2nnc(-c3ccccc3)n2)c1 [Compound 11b] | < 50 | –

SMILES | activation at 1 µM (human α4β2α5 AChRs) [%] | other results
N#Cc1cccc(-n2cc(-c3cccnc3)nn2)c1 [Compound 5j] | < 50 | –
Clc1ccccc1-n1nnc(-c2cccnc2)n1 [Compound 12i] | < 50 | –
Fc1cccc(-c2nc(-c3cccnc3)no2)c1F [Compound 4e] | < 50 | –
N#Cc1cccc(-n2nnc(-c3cccnc3)n2)c1 [Compound 5k, 3-(5-(pyridin-3-yl)-2H-tetrazol-2-yl)benzonitrile] | – | PAM potency on α4β2 (in words) (human α4β2 AChRs; compared with α4β2α5): equally potent; activity against α3β4 (human α3β4 AChRs): no activity; activity against α3β4α5 (human α3β4α5 AChRs): no activity; activity against α3β2 (human α3β2 AChRs): no activity; activity against α3β2α5 (human α3β2α5 AChRs): no activity; clearance (in words) (Pharmacokinetics in mice; mice): moderate clearance; oral exposure (in words) (Pharmacokinetics in mice; mice): very good oral exposure; clearance (Pharmacokinetics in mice; mouse, in vivo, intravenous, 1 mg/kg): 2.76 L/h/kg
Cc1ccc(-n2nnc(-c3cccnc3)n2)cc1C#N [Compound 12g] | < 50 | –
Brc1cccc(-n2nnc(-c3cccnc3)n2)c1 [Compound 12j] | < 50 | –
COc1cc(OC)cc(-n2nnc(-c3cccnc3)n2)c1 [Compound 12d] | < 50 | –
c1ccc(-c2nc(-c3cccnc3)no2)cc1 [Compound 4a] | < 50 | –
N#Cc1cccc(-c2nc(-c3ccncc3)no2)c1 [Compound 1d] | < 50 | –
N#Cc1cccc(-n2ccc(-c3cccnc3)n2)c1 [Compound 5a] | < 50 | –
Clc1cc(Cl)cc(-n2nnc(-c3cccnc3)n2)c1 [Compound 12c] | < 50 | –
N#Cc1cccc(-n2cnc(-c3cccnc3)c2)c1 [Compound 5e] | < 50 | –
N#Cc1cccc(-c2nc(-c3cccnc3)no2)c1 [Compound 1a, 3-(3-(pyridin-3-yl)-1,2,4-oxadiazol-5-yl)benzonitrile, reference compound] | – | Emax (human α4β2α5 AChRs; Maximum efficacy relative to NS9283): 1; agonist activity at α4β2 (human α4β2 AChRs; without orthosteric agonist): no agonist activity; activity against α3β4 (human α3β4 AChRs): no activity; activity against α3β4α5 (human α3β4α5 AChRs): no activity; activity against α3β2 (human α3β2 AChRs): no activity; activity against α3β2α5 (human α3β2α5 AChRs): no activity
Clc1ccccc1-c1nc(-c2cccnc2)no1 [Compound 4b] | < 50 | –
N#Cc1cccc(-c2cn(-c3cccnc3)cn2)c1 [Compound 5d] | < 50 | –
N#Cc1cccc(-n2cc(-c3cccnc3)cn2)c1 [Compound 5b] | < 50 | –
N#Cc1cccc(-c2ncn(-c3cccnc3)n2)c1 [Compound 5f] | < 50 | –
Fc1cccc(-c2nc(-c3cccnc3)no2)c1 [Compound 4d] | < 50 | –
N#Cc1cccc(-n2nnc(-c3ccc(Cl)nc3)n2)c1 [Compound 11e] | < 50 | –

Source: publication PMC3929235 (Bioorganic & medicinal chemistry letters, 2013)
